pIC50: −log10 of the molar value.
How the values were obtained:
Cholinesterase = Cholinesterase (Equus caballus, UniProt P81908); assay: Inhibition of horse serum BChE using butyrylthiocholine iodide as substrate pretreated for 10 mins followed by substrate addition measured after 20 mins by Ellman's method
Outline: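 Horse serum BChE was preincubated 10 min with test sample (20, 40, 60, 80, 100 μM). Butyrylthiocholine chloride (0.2 mM) was then added with DTNB (0.5 mM) in phosphate buffer pH 8 and incubated 20 min at 37 °C. Run in triplicate; IC50 by simple linear regression.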

Acetylcholinesterase = Acetylcholinesterase (Electrophorus electricus, UniProt O42275); assay: Inhibition of electric eel AChE using acetylthiocholine iodide as substrate pretreated for 10 mins followed by substrate addition measured after 20 mins by Ellman's method
Sequence of Acetylcholinesterase (O42275 whole entry): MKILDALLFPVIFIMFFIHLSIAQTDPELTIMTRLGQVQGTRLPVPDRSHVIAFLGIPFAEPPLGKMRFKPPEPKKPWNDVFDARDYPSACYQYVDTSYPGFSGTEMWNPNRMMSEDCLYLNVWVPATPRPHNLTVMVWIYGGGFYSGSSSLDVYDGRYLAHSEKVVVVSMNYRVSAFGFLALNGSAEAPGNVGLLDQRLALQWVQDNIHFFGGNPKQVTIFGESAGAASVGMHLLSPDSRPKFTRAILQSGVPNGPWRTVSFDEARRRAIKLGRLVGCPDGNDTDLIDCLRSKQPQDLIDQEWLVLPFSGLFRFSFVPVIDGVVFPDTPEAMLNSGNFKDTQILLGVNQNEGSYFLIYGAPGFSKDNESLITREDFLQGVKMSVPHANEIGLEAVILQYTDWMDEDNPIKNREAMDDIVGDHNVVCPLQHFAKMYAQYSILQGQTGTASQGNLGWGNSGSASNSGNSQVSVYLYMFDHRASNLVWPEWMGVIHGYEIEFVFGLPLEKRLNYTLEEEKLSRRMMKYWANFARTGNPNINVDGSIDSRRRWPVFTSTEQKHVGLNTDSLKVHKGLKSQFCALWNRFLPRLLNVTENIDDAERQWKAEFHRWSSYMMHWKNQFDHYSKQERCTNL

Sequence of Cholinesterase (P81908 whole entry): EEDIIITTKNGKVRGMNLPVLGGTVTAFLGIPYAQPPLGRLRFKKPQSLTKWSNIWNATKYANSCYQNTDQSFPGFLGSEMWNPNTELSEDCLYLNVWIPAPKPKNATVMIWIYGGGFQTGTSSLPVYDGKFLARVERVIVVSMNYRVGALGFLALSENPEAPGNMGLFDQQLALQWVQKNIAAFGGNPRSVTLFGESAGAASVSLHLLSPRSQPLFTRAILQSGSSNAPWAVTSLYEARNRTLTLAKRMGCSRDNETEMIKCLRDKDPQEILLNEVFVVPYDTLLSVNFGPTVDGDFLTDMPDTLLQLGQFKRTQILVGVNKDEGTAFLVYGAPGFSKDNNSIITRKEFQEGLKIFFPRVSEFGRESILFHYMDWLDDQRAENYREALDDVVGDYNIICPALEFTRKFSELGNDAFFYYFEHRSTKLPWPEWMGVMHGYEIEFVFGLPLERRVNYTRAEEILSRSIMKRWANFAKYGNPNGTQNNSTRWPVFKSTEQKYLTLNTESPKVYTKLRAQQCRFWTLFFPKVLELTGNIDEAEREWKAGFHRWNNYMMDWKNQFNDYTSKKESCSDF

| Structure (SMILES) | pIC50 (Cholinesterase) | pIC50 (Acetylcholinesterase) |
| --- | --- | --- |
| CC(=O)OC[C@H]1O[C@@H](Oc2c(-c3ccccc3)oc3ccccc3c2=O)[C@H](OC(C)=O)[C@@H](OC(C)=O)[C@@H]1OC(C)=O | 4.34 | 3.99 |
| CC(=O)OC[C@H]1O[C@@H](Oc2c(-c3cccs3)oc3ccccc3c2=O)[C@H](OC(C)=O)[C@@H](OC(C)=O)[C@@H]1OC(C)=O | 4.59 | 4.73 |
| COc1ccc(-c2oc3ccccc3c(=O)c2O[C@@H]2O[C@H](COC(C)=O)[C@@H](OC(C)=O)[C@H](OC(C)=O)[C@H]2OC(C)=O)cc1 | 4.59 | 4.68 |
| CC(=O)Nc1ccc(-c2oc3ccccc3c(=O)c2O[C@@H]2O[C@H](COC(C)=O)[C@@H](OC(C)=O)[C@H](OC(C)=O)[C@H]2OC(C)=O)cc1 | 4.40 | 4.41 |
| CC(=O)OC[C@H]1O[C@@H](Oc2c(-c3ccccc3C(=O)O)oc3ccccc3c2=O)[C@H](OC(C)=O)[C@@H](OC(C)=O)[C@@H]1OC(C)=O | 4.31 | 4.47 |
| CC(=O)OC[C@H]1O[C@@H](Oc2c(-c3ccc(F)cc3)oc3ccccc3c2=O)[C@H](OC(C)=O)[C@@H](OC(C)=O)[C@@H]1OC(C)=O | 4.30 | 4.53 |
| CC(=O)OC[C@H]1O[C@@H](Oc2c(-c3ccc(Br)cc3)oc3cc(C)ccc3c2=O)[C@H](OC(C)=O)[C@@H](OC(C)=O)[C@@H]1OC(C)=O | 4.51 | 4.65 |
| CC(=O)OC[C@H]1O[C@@H](Oc2c(-c3ccc(CC(C)C)cc3)oc3ccccc3c2=O)[C@H](OC(C)=O)[C@@H](OC(C)=O)[C@@H]1OC(C)=O | 5.27 | 5.69 |
| CC(=O)OC[C@H]1O[C@@H](Oc2c(-c3cccc4ccccc34)oc3ccccc3c2=O)[C@H](OC(C)=O)[C@@H](OC(C)=O)[C@@H]1OC(C)=O | 4.73 | 4.44 |
| CC(=O)OC[C@H]1O[C@@H](Oc2c(-c3ccc(Br)cc3)oc3ccccc3c2=O)[C@H](OC(C)=O)[C@@H](OC(C)=O)[C@@H]1OC(C)=O | 5.51 | 4.99 |

From ChEMBL document CHEMBL4118263, “Synthesis, structure-activity relationship and molecular docking studies of 3-O-flavonol glycosides as cholinesterase inhibitors” (Bioorg Med Chem, 2018)
